Measured values gathered from unrelated publications.
Compare with care: the assays were run in different laboratories.
Read-out: cell growth or viability

SMILES	cell line	method	time	notes	measurement	result
C=CC(=O)N1CCN(c2nc(=O)n(-c3c(C)ccnc3C(C)C)c3nc(-c4c(O)cccc4F)c(F)cc23)[C@@H](C)C1	NCI-H1373	ATP luminescence			IC50	48.4 nM
COc1ccc(OCc2ccc([N+](=O)[O-])cc2)cc1-c1c[nH]c2ncc(-c3cncc(C(=O)N(C)C)c3)cc12	K562	MTT	72 h		GI50	697 nM
O=C(O)c1ccccc1Nc1cccc(C(F)(F)F)c1	HCT-15	SRB	48 h		GI50	> 30000 nM
CC(C)C[C@@H]1NC(=O)[C@@H](N(C)C(=O)[C@H](CC2CCC2)NC(=O)[C@@H]2C[C@@H](F)CN2C(=O)C2(C(F)(F)F)CC(F)(F)C2)CCCCNC(=O)C2(CC2)NC(=O)[C@H](Cc2cc(Cl)ccc2Cl)N(C)C1=O	NCI-H446	MTT	5 days		GI50	65 nM
C=CC[C@@H]1/C=C(\C)C[C@H](C)C[C@H](OC)[C@H]2O[C@@](O)(C(=O)C(=O)N3CCCC[C@H]3C(=O)O[C@H](/C(C)=C/[C@@H]3CC[C@@H](O)[C@H](OC)C3)[C@H](C)[C@@H](O)CC1=O)[C@H](C)C[C@@H]2OC	K562	MTT	72 h		GI50	> 1000 nM
C=CC(=O)c1cccnc1Nc1cc(C(F)(F)F)ccc1OCc1ccccc1	HCT-15	SRB	48 h		GI50	19500 nM
Cc1cc(C)c(CNC(=O)c2cc(Cl)c3c(c2C)O[C@@](C)([C@H]2CC[C@H](N(C)C)CC2)O3)c(=O)[nH]1	HT-1376	ATP luminescence	18 days		GI50	18 nM
O=C(NO)c1ccc(CNc2nc3cccc(-c4ccc5c(c4)OCO5)n3n2)cc1	SN12C	SRB			GI50	720 nM
C=C(F)C(=O)N1CCN(c2nc(OC[C@@H]3CCCN3C)nc3c2CCN(c2cccc4cccc(Cl)c24)C3)C[C@@H]1CC#N	HCT-15	ATP luminescence		3D culture	IC50	> 1000 nM
CN(C)C(=O)c1cncc(-c2cnc3[nH]cc(-c4ccccc4C#N)c3c2)c1	K562	MTT	72 h		GI50	591 nM
COc1cc2c3c(n(CCCNCCO)c(=O)c2cc1OC)-c1nc2c(cc1C3=O)OCO2	K562	MTS	72 h		IC50	196 nM
C=CC(=O)c1cccnc1Nc1cc(C(F)(F)F)ccc1OC	HCT-15	SRB	48 h		GI50	6960 nM
C=CS(=O)(=O)Nc1ccc(OC)c(-c2c[nH]c3ncc(-c4cncc(C(=O)N(C)C)c4)cc23)c1	K562	MTT	72 h		GI50	> 1000 nM
O=C(C=Cc1ccccc1)Nc1cc(-c2ccnc(N3CCC(O)CC3)c2)ccn1	MCF-10A	MTT	72 h		IC50	3330 nM
CN1CCc2cc(Nc3ncc(C4CC4)c(NCCCNC(=O)C4CCC4)n3)ccc2C1	K562	MTT	72 h		GI50	> 1000 nM
C=CC(=O)NC1CCN(c2ncc3ncnc(Nc4ccc(Oc5ccc6c(c5)ncn6C)c(C)c4)c3n2)CC1	NCI-H1373				EC50	137 µM
CCCN1C(=O)[C@H](CC(C)C)NC(=O)[C@@H](N(C)C(=O)[C@H](CC2CCC2)NC(=O)[C@@H]2C[C@@H](F)CN2C(=O)[C@@](C)(O)C(F)(F)F)CCCCNC(=O)C2(CC2)NC(=O)[C@@H]1Cc1cc(Cl)ccc1Cl	NCI-H446	MTT	5 days		GI50	28 nM
COc1cc2c3c(n(CCCN4CCOCC4)c(=O)c2cc1OC)-c1nc2c(cc1C3=O)OCO2	K562	MTS	72 h		IC50	1010 nM
